Measurements published in ChEMBL document CHEMBL1629556 (2008).
≈ marks a conversion by molar mass, not a printed value. Calls of active or inactive are those of the source. The calls are words filed in the database; no cut-off is given here.

Assays:
Staphylococcus aureus [1] = assay: Antibacterial activity against Staphylococcus aureus isolate 2712 assessed as reduction in bacterial count at 20 ug/ml after 24 hrs by time-kill assay; format: functional, organism-based
Procedure, shortened: (§1)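 Overnight Mueller-Hinton broth cultures were diluted in cation-adjusted MH broth. About 10^6 to 10^7 CFU went into MH broth with 20 μg/ml dicloxacillin at 35°C. Viable counts were made by spreading 0.1 ml at 0, 1, 3, 6, 9, 14, 24, 30, 42 and 48 h. Three runs, with the median CFU plotted semilogarithmically.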

Staphylococcus aureus [2] = assay: Antibacterial activity against Staphylococcus aureus isolate 1326 infected in Wistar rat thigh infection model assessed as bacterial load per gram of thigh at 200 mg/kg, sc administered 2 hrs postinfection and every 6 hrs thereafter for 1 day measured after 24 hrs (reference value: 8.6%); format: functional; settings: route subcutaneous
Staphylococcus aureus [3] = assay: Antibacterial activity against Staphylococcus aureus isolate 1552 infected in Wistar rat thigh infection model assessed as bacterial load per gram of thigh at 200 mg/kg, sc administered 2 hrs postinfection and every 6 hrs thereafter for 1 day measured after 24 hrs (reference value: 8.6%); format: functional; settings: route subcutaneous
Staphylococcus aureus [4] = assay: Antibacterial activity against Staphylococcus aureus isolate 4666 infected in Wistar rat thigh infection model assessed as bacterial load per gram of thigh at 200 mg/kg, sc administered 2 hrs postinfection and every 6 hrs thereafter for 1 day measured after 24 hrs (reference value: 8.6%); format: functional; settings: route subcutaneous
Staphylococcus aureus [5] = assay: Antibacterial activity against Staphylococcus aureus isolate 6083 infected in Wistar rat thigh infection model assessed as bacterial load per gram of thigh at 200 mg/kg, sc administered 2 hrs postinfection and every 6 hrs thereafter for 1 day measured after 24 hrs (reference value: 8.6%); format: functional; settings: route subcutaneous
Staphylococcus aureus [6] = assay: Antibacterial activity against Staphylococcus aureus isolate 2712 infected in Wistar rat thigh infection model assessed as bacterial load per gram of thigh at 200 mg/kg, sc administered 2 hrs postinfection and every 6 hrs thereafter for 1 day measured after 24 hrs (reference value: 8.6%); format: functional; settings: route subcutaneous
Staphylococcus aureus [7] = assay: Antibacterial activity against Staphylococcus aureus isolate 29213 infected in Wistar rat thigh infection model assessed as bacterial load per gram of thigh at 200 mg/kg, sc administered 2 hrs postinfection and every 6 hrs thereafter for 1 day measured after 24 hrs (reference value: 8.6%); format: functional; settings: route subcutaneous
Staphylococcus aureus [8] = assay: Antibacterial activity against Staphylococcus aureus isolate 1306 infected in Wistar rat thigh infection model assessed as bacterial load per gram of thigh at 200 mg/kg, sc administered 2 hrs postinfection and every 6 hrs thereafter for 1 day measured after 24 hrs (reference value: 8.6%); format: functional; settings: route subcutaneous
Staphylococcus aureus [9] = assay: Antibacterial activity against Staphylococcus aureus isolate 1306 by agar dilution method; format: functional
Staphylococcus aureus [10] = assay: Antibacterial activity against Staphylococcus aureus isolate 1326 by agar dilution method; format: functional
Procedure, shortened: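 mecA-positive clinical isolate collected October–November 2006, species confirmed on Vitek 2. MIC determined by agar dilution following CLSI guidelines, with 2-μg/ml concentration steps from 2 to 16 μg/ml.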

Staphylococcus aureus [11] = assay: Antibacterial activity against Staphylococcus aureus isolate 1552 by agar dilution method; format: functional
Staphylococcus aureus [12] = assay: Antibacterial activity against Staphylococcus aureus isolate 4666 by agar dilution method; format: functional
Staphylococcus aureus [13] = assay: Antibacterial activity against Staphylococcus aureus isolate 6083 by agar dilution method; format: functional
Staphylococcus aureus [14] = assay: Antibacterial activity against Staphylococcus aureus isolate 2712 by agar dilution method; format: functional
Staphylococcus aureus [15] = assay: Antibacterial activity against mecA-negative Staphylococcus aureus isolate 29213 by agar dilution method; format: functional
Staphylococcus aureus [16] = assay: Effect on growth of Staphylococcus aureus isolate 1306 assessed as highest compound concentration at which cell growth occurred measured after 48 hrs; format: functional
Procedure, shortened: (§2)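 Overnight cultures were set to 4 McFarland in cation-adjusted MH broth and spread at about 10^8, 10^7 and 10^6 CFU, or 10^4 if growth was confluent. Colonies were counted after 48 h at 35°C. Three runs, median CFU.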

Staphylococcus aureus [17] = assay: Effect on growth of Staphylococcus aureus isolate 1326 assessed as highest compound concentration at which cell growth occurred measured after 48 hrs; format: functional; procedure, shortened: as §2
Staphylococcus aureus [18] = assay: Effect on growth of Staphylococcus aureus isolate 1552 assessed as highest compound concentration at which cell growth occurred measured after 48 hrs; format: functional; procedure, shortened: as §2
Staphylococcus aureus [19] = assay: Effect on growth of Staphylococcus aureus isolate 4666 assessed as highest compound concentration at which cell growth occurred measured after 48 hrs; format: functional; procedure, shortened: as §2
Staphylococcus aureus [20] = assay: Effect on growth of mecA-negative Staphylococcus aureus isolate 29213 by assessed as highest compound concentration at which cell growth occurred measured after 48 hrs; format: functional; procedure, shortened: as §2
Staphylococcus aureus [21] = assay: Effect on growth of Staphylococcus aureus isolate 1326 assessed as highest compound concentration at which cell growth occurred measured after 48 hrs in presence of 2% NaCl; format: functional
Procedure, shortened: (§3)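 Inocula of about 10^8 to 10^6 CFU came from a 4 McFarland suspension. Colonies were counted after 48 h at 35°C. Three runs, median CFU.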

Staphylococcus aureus [22] = assay: Effect on growth of against Staphylococcus aureus isolate 4666 assessed as highest compound concentration at which cell growth occurred measured after 48 hrs in presence of 2% NaCl; format: functional; procedure, shortened: as §3
Staphylococcus aureus [23] = assay: Antibacterial activity against Staphylococcus aureus isolate 1306 assessed as reduction in bacterial count at 20 ug/ml after 24 hrs by time-kill assay; format: functional, organism-based; procedure, shortened: as §1
Staphylococcus aureus [24] = assay: Antibacterial activity against Staphylococcus aureus isolate 1326 assessed as reduction in bacterial count at 20 ug/ml after 24 hrs by time-kill assay; format: functional, organism-based; procedure, shortened: as §1
Staphylococcus aureus [25] = assay: Antibacterial activity against Staphylococcus aureus isolate 1552 assessed as reduction in bacterial count at 20 ug/ml after 24 hrs by time-kill assay; format: functional, organism-based; procedure, shortened: as §1
Staphylococcus aureus [26] = assay: Antibacterial activity against Staphylococcus aureus isolate 4666 assessed as reduction in bacterial count at 20 ug/ml after 24 hrs by time-kill assay; format: functional, organism-based; procedure, shortened: as §1
Staphylococcus aureus [27] = assay: Antibacterial activity against mecA-negative Staphylococcus aureus isolate 29213 assessed as reduction in bacterial count at 20 ug/ml after 24 hrs by time-kill assay; format: functional, organism-based; procedure, shortened: as §1
Staphylococcus aureus [28] = assay: Antibacterial activity against Staphylococcus aureus isolate 6083 assessed as reduction in bacterial count at 20 ug/ml after 24 hrs by time-kill assay; format: functional, organism-based; procedure, shortened: as §1

SMILES: Cc1onc(-c2ccccc2)c1C(=O)N[C@@H]1C(=O)N2[C@@H]1SC(C)(C)[C@@H]2C(=O)O [OXACILLIN]
- inhibition (Staphylococcus aureus [1]): inactive
- Activity (Staphylococcus aureus [2]): 4.3%
- Activity (Staphylococcus aureus [3]): 9.1%
- Activity (Staphylococcus aureus [4]): 10.4%
- Activity (Staphylococcus aureus [5]): 6.2%
- Activity (Staphylococcus aureus [6]): 8.8%
- Activity (Staphylococcus aureus [7]): 12.4%
- Activity (Staphylococcus aureus [8]): 9.7%
- MIC (Staphylococcus aureus [9]): 0.5 µg/mL (≈ 1.25 µM)
- MIC (Staphylococcus aureus [10]): 0.25 µg/mL (≈ 0.623 µM)
- MIC (Staphylococcus aureus [11]): 1 µg/mL (≈ 2.49 µM)
- MIC (Staphylococcus aureus [12]): 1 µg/mL (≈ 2.49 µM)
- MIC (Staphylococcus aureus [13]): 6 µg/mL (≈ 14.9 µM)
- MIC (Staphylococcus aureus [14]): 256 µg/mL (≈ 638 µM)
- MIC (Staphylococcus aureus [15]): 0.125 µg/mL (≈ 0.311 µM)
- Activity (Staphylococcus aureus [16]): 32 µg/mL
- Activity (Staphylococcus aureus [17]): 0.5 µg/mL
- Activity (Staphylococcus aureus [18]): 64 µg/mL
- Activity (Staphylococcus aureus [19]): 1 µg/mL
- Activity (Staphylococcus aureus [20]): 0.5 µg/mL
- Activity (Staphylococcus aureus [21]): 1 µg/mL
- Activity (Staphylococcus aureus [22]): 2 µg/mL
- inhibition (Staphylococcus aureus [23]): Active
- inhibition (Staphylococcus aureus [24]): Active
- inhibition (Staphylococcus aureus [25]): Active
- inhibition (Staphylococcus aureus [26]): Active
- inhibition (Staphylococcus aureus [27]): Active
- inhibition (Staphylococcus aureus [28]): Active
